A selection: hits, their analogues and other compounds. The true share with any hit is near 2.4%.
NPY-Y2 antag – NPY-Y2 receptor antagonists, primary screen, cell-based | NPY-Y2 expressing cells, antagonist mode | actives 0.99% (n = 140,000) | AID 793, 2007 | inhibition, % at 2.7 µM | Neuropeptide Y receptor type 2 (Homo sapiens), P49146; in the data active = inhibition above about 17%;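 note: 0% = vehicle with agonist challenge and 100% = reference antagonist with challenge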
NPY-Y1 antag – NPY-Y1 receptor antagonists, primary screen, cell-based; HEK293-CNG Y1 cells, membrane potential fluorescence; NPY at EC95, then isoproterenol; inhibition, % at 3.6 µM; actives 1% (n = 200,000); AID 1040, 2008;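 active = inhibition above the campaign mean inhibition of all tested compounds plus 3 SD, cut at about 20% in these data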;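 note: 0% = DMSO wells given NPY plus isoproterenol and 100% = isoproterenol alone without NPY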
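material = HEK293 cells with Y1 receptor plus CNG channel | also added = NPY 25 nM then isoproterenol 1 µM plus Ro 20-1724 25 µM | schedule = dye 3 h, compound 60 min room temperature, stimulation 45 min | measured by = membrane potential fluorescence | benchmarks = high control isoproterenol alone, low control NPY with isoproterenol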
NPY-Y1 PAM-ag – NPY-Y1 receptor potentiators or agonists, primary screen, cell-based | Neuropeptide Y receptor type 1 (Homo sapiens), P25929 | NPY-Y1 expressing cells, potentiator/agonist activation | activation, % at 3.6 µM | actives 0.37% (n = 220,000); in the data active = activation above about 33%, passing the limit was not always enough;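 note: cells stimulated with NPY at EC10 then isoproterenol at EC100; 0% = low agonist plus stimulus and 100% = saturating agonist plus stimulus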
S1P4 ag – S1P4 receptor agonists, primary screen, cell-based; Sphingosine 1-phosphate receptor 4 (Homo sapiens), O95977; activation, % at 4.98 µM; actives 0.35% (n = 220,000); S1P4-expressing cell line, agonist reporter assay; in the data active = activation above about 11%;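 note: 0% = DMSO vehicle and 100% = reference agonist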
Target sequence (O95977 whole entry, looked up): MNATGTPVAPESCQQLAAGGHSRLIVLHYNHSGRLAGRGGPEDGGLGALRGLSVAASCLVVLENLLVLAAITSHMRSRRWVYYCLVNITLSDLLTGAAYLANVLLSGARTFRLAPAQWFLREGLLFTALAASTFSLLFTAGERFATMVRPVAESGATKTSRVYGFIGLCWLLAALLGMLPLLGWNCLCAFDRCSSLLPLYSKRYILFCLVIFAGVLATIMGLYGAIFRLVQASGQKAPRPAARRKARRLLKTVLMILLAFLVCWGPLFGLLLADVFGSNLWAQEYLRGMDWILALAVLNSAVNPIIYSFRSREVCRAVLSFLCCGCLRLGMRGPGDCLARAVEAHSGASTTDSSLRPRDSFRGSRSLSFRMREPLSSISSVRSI
S1P4 antag – S1P4 receptor antagonists, primary screen, cell-based. AID 1510, 2009. actives 0.26% (n = 220,000). inhibition, % at 4.98 µM. Sphingosine 1-phosphate receptor 4 (Homo sapiens), O95977. S1P4-expressing cells, antagonist mode, reporter read-out; in the data active = inhibition above about 29%;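 note: 0% = wells stimulated with agonist and 100% = vehicle wells without agonist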
NPY2 pot ag – NPY-Y2 potentiators or agonists, primary screen, cell-based; activation, % at 3.6 µM; actives 0.45% (n = 220,000); cells expressing NPY-Y2, potentiator/agonist read-out; AID 1359, 2008; Neuropeptide Y receptor type 2 (Homo sapiens), P49146; in the data active = activation above about 27%;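 note: cells stimulated with NPY near EC25 plus isoproterenol at EC100; 0% = vehicle plus submaximal agonist and 100% = vehicle plus saturating agonist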
S1P4 antag conf – S1P4 receptor antagonists, human, confirmation, cell-based; shares compounds with S1P4 antag; S1P4-expressing cell line, antagonist mode, reporter read-out; inhibition, % at 4.98 µM; actives 71% (n = 520); in the data active = inhibition above about 30%
S1P1 antag – S1P1 receptor antagonists, human, counter-screen for S1P4 antagonist project, cell-based. shares compounds with S1P4 antag. cell-based S1P1 antagonist counterscreen, inhibition. AID 1564, 2009. inhibition, % at 4.98 µM. actives 37% (n = 520); in the data active = inhibition above about 40%;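 note: receptor stimulated with S1P near its EC80; 0% = agonist stimulated wells and 100% = vehicle only wells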
* marks the source's active call; other numbers are inactive results; nt = not tested or not shown.

SMILES | NPY-Y2 antag | NPY-Y1 antag | NPY-Y1 PAM-ag | S1P4 ag | S1P4 antag | NPY2 pot ag | S1P4 antag conf | S1P1 antag
O=C(Cn1ncc(Cl)c(Cl)c1=O)c1ccc(Cl)cc1 | 1 | -9 | 3 | -1 | 44* | 20 | 107* | 63*
C/C(=N\NS(=O)(=O)c1ccccc1)c1cc(Cl)cc(Cl)c1O | nt | -6 | -4 | 0 | -3 | -10 | nt | nt
CCCC(=O)N1CCN(c2ccc(NC(=O)c3cccs3)cc2)CC1 | nt | -3 | 6 | 1 | -17 | -3 | nt | nt
CCCCOc1ccccc1C(=O)NCCCC(=O)O | 7 | -1 | 10 | -6 | 35* | 2 | -3 | -2
Cc1ccc(Sc2ccc(N)cn2)cc1 | nt | nt | -23 | -1 | 0 | -25 | nt | nt
N/C(=N\OC(=O)c1ccc2c(c1)OCO2)c1ccncc1 | nt | nt | 15 | 1 | -11 | -15 | nt | nt
CC(C)(C)C1CCC(=NNc2nc3ccccc3[nH]2)CC1 (centres undefined) | nt | 2 | -14 | 2 | -21 | -10 | nt | nt
Cc1ccccc1-c1cc2c(nn1)-c1ccccc1C2=O | 2 | 9 | -8 | -2 | 93* | -2 | 10 | 8
CN(C)c1ccc(C(=O)NC2CCCc3ccccc32)cc1 (centres undefined) | nt | 8 | -7 | -1 | 48* | 8 | 56* | -10
O=C1/C(=C/c2ccc(O)cc2)SC(=S)N1CC1CCCO1 (centres undefined) | nt | nt | 8 | 2 | 30* | 2 | 5 | 6
CC(NC(=O)c1cccc(Cn2cc([N+](=O)[O-])cn2)c1)c1ccc(C(C)(C)C)cc1 (centres undefined) | -3 | -4 | 6 | 0 | 76* | 3 | 3 | -2
CCOc1ncccc1C(=O)OCc1cccc([N+](=O)[O-])c1 | nt | 3 | -12 | 1 | -5 | 5 | nt | nt
O=C(CCCCn1c(=O)c2ccccc2n(Cc2ccccc2)c1=O)NC1CCN(Cc2ccccc2)CC1 | nt | 16 | -51 | 0 | -1 | -27 | nt | nt
Oc1ccc(C2C=C(c3ccc(F)cc3)Nc3ncnn32)cc1 (centres undefined) | nt | nt | 17 | -1 | 43* | 16 | 14 | 30
C(=N\n1cnnc1)/c1ccc2c(c1)OCO2 | 0 | 6 | 26 | -2 | 31* | -16 | -2 | -1
O=C1CN(C(=O)Cn2ncc(Cl)c(Cl)c2=O)c2ccccc2N1 | nt | -3 | 1 | -4 | 38* | 9 | 117* | 69*
COc1ccc(CCNC(=O)c2ccc(Cl)cc2Cl)cc1 | 4 | 5 | 5 | -5 | -3 | -16 | nt | nt
O=C(Cc1ccccc1)c1nnc(-c2ccccc2)o1 | nt | -5 | -20 | -1 | 4 | -1 | nt | nt
CCCn1c(NC(=O)c2ccccc2)nc2ccccc21 | 3 | 7 | -30 | -3 | 29* | -14 | 5 | 9
S=c1sc2c(Cl)ncnc2n1-c1ccccc1 | nt | -6 | 21 | -1 | 32* | 12 | 121* | 86*
O=C(CSc1nc2ncc(Cl)cc2[nH]1)c1ccc2c(c1)OCO2 | nt | nt | -38 | -1 | 16 | -47 | nt | nt
COCCCNC(=O)CCn1c(=O)c2ccccc2n(Cc2cccc([N+](=O)[O-])c2)c1=O | nt | 1 | -1 | 0 | -13 | 4 | nt | nt
CC(=O)n1cc(N(C(=O)CCl)c2ccc(Cl)cc2)c2ccccc21 | nt | nt | 66* | -3 | 60* | 50* | 115* | 41*
COC(=O)COc1ccc(S(=O)(=O)N2CCN(c3ccccc3F)CC2)cc1C | 1 | -4 | 37 | 0 | 35* | 7 | 14 | -9
O=C(O)Cn1ncn(-c2ccc(OC(F)(F)F)cc2)c1=O | nt | 1 | -7 | 0 | -3 | -4 | nt | nt
SMILES | NPY-Y2 antag | NPY-Y1 antag | NPY-Y1 PAM-ag | S1P4 ag | S1P4 antag | NPY2 pot ag | S1P4 antag conf | S1P1 antag
O=C1N/C(=N\S(=O)(=O)Cc2ccccc2)S/C1=C/c1cc([N+](=O)[O-])ccc1O | nt | nt | 11 | 0 | 44* | -8 | 59* | 50*
Cc1nn(-c2ccccc2)c2c1C(c1ccc(O)c(O)c1)N1C(=N2)C(Nc2ccccc2)=Nc2ccccc21 (centres undefined) | 1 | -3 | 15 | 0 | 51* | 22 | 70* | 65*
O=C(NCCN1C(=O)S/C(=C\c2ccc(F)cc2)C1=O)c1cccc(S(=O)(=O)N2CCOCC2)c1 | 3 | 5 | -21 | 1 | -9 | 7 | nt | nt
O=C(CNC(=O)c1ccc(-c2ccccc2)cc1)OCc1c(F)cccc1Cl | 1 | 4 | -23 | 0 | -9 | -4 | nt | nt
CCOC(=O)C1=C(c2ccccc2)O/C(=C(\C(=O)OC)C(F)(F)F)S1 | 16 | 10 | -1 | -3 | 14 | 10 | nt | nt
O=C(c1nn(Cc2ccccc2)c(=O)c2ccccc12)N1CCc2ccccc2C1 | 11 | 9 | -14 | 1 | -31 | -13 | nt | nt
O=C(NC1CCCC1)C(c1ccncc1)N(Cc1ccco1)C(=O)c1ccc(-c2ccccc2)[nH]1 (centres undefined) | nt | -6 | -14 | -1 | 47* | -14 | 22 | 2
C=C(C)CNC(=S)N=Nc1c(O)[nH]c2ccc([N+](=O)[O-])cc12 | nt | -5 | 16 | 1 | -33 | 12 | nt | nt
NC(=O)NC(=O)COC(=O)c1ccccc1OCc1ccc(F)cc1 | nt | nt | 15 | 1 | 1 | 0 | nt | nt
Cc1ccc(C2(O)CN(c3ccccc3)C3=[N+]2CCS3)cc1 (centres undefined) | 11 | 11 | 2 | 0 | -3 | -2 | nt | nt
Cc1nc(N2CCN(C)CC2)c2sc(=S)n(-c3ccccc3)c2n1 | 7 | 5 | 9 | 1 | -16 | 5 | nt | nt
COc1ccc(OCCSc2nnc(C(C)NC(=O)c3ccccc3F)n2C)cc1 (centres undefined) | nt | -1 | 8 | -2 | -10 | -15 | nt | nt
S=C(N/N=C/c1ccccc1Cl)Nc1ccccc1 | 5 | 10 | -34 | -1 | -2 | -15 | nt | nt
COc1ccc(OC)c(NC(=O)CSc2ncccc2C(=O)O)c1 | 1 | 1 | 1 | -2 | -1 | 2 | nt | nt
Cc1ccc(NC(=O)C(=O)NCC2CCCO2)cc1 (centres undefined) | nt | 0 | 3 | -2 | 79* | -14 | -8 | -12
Cc1ccc(S(=O)(=O)CCN2C=CC(C(F)(F)F)=NCC2)cc1 | nt | nt | -16 | 0 | 33* | 6 | -3 | -12
O=C1/C(=C/c2ccncc2)CCC/C1=C\c1ccncc1 | nt | 2 | -7 | -1 | 83* | -7 | 99* | 5
CN(NC(=O)Nc1ccc(Cl)cc1)c1c(Cl)c(Cl)nn1C | nt | 5 | 5 | -3 | 53* | -1 | 47* | 6
COc1ccc(C(=O)c2c(C(F)(F)F)oc3c2C(=O)c2ccccc2C3=O)cc1OC | -1 | -4 | -28 | -1 | 33* | -6 | 71* | 57*

Bioassay records: PubChem BioAssay, The Scripps Research Institute Molecular Screening Center
